ChEMBL document CHEMBL1141858, “Lichen metabolites. 2. Antiproliferative and cytotoxic activity of gyrophoric, usnic, and diffractaic acid on human keratinocyte growth” (J Nat Prod, 1999)
pIC50: −log10 of the molar value.

Legend:
HaCaT [1] = assay: Growth inhibition of human HaCaT cells assessed as lactate dehydrogenase release at 2 uM after 4 hrs by UV method; format: functional
In short: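 HaCaT cells were exposed to compound at 2 µM for 4 h at 37 °C. Extracellular LDH activity in the medium was measured by the UV method with pyruvate and NADH. Values were compared against vehicle controls (n = 3).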

HaCaT [2] = assay: Antiproliferative activity against human HaCaT cells; format: functional, cell-based
In short: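 HaCaT keratinocytes were seeded at 2.5 × 10^4 per well in DMEM and grown 24 h. Cells were trypsinized (0.5% trypsin, 0.2% EDTA, 20 min, 37 °C) and counted by phase contrast microscopy. Inhibition was taken relative to vehicle (n = 3). IC50 was interpolated from a log concentration-response using ≥4 concentrations.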

SMILES	Activity (HaCaT [1]) [mU/mL]	pIC50 (HaCaT [2])
CC(=O)C1=C(O)C=C2Oc3c(C(C)=O)c(O)c(C)c(O)c3[C@@]2(C)C1=O [(+)-USNIC ACID]	168	5.68
O=C1c2c(O)cccc2Cc2cccc(O)c21 [ANTHRALIN]	294	6.15
COC(=O)c1c(C)cc(OC(=O)c2c(C)cc(O)c(C=O)c2O)c(C)c1O [ATRANORIN]		< 5.30
COC(=O)c1c(C)cc(O)c(C)c1O [ATRARIC ACID]		< 5.30
COc1cc(C)c(C(=O)Oc2cc(C)c(C(=O)O)c(O)c2C)c(OC)c1C [DIFFRACTAIC ACID]	136	5.59
CCOC(=O)c1c(C)cc(O)c(C=O)c1O [ETHYL HEMATOMMATE]		< 5.30
Cc1cc(OC(=O)c2c(C)cc(OC(=O)c3c(C)cc(O)cc3O)cc2O)cc(O)c1C(=O)O [GYROPHORIC ACID]	138	5.77
C=C1C(=O)O[C@@H](CCCCCCCCCCCCC)[C@@H]1C(=O)O [PROTOLICHESTERINIC ACID]		< 5.30
